The source made the active and inactive calls. No cut-off for these calls is given here.
Legend:
Candida albicans [1] = assay: Ratio of MIC for Candida albicans ATCC 90028 in absence of ergosterol to MIC for Candida albicans ATCC 90028 in presence of ergosterol; assay type: functional
Summary of the method: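 MICs per modified M27-A3 in RPMI with or without ergosterol (final 400 µg/mL, dissolved in 10% DMSO/1% Tween 80 with heating). Inoculum 10³ CFU/mL; tetrazoles and itraconazole tested at 512–1 µg/mL, amphotericin B at 125–0.24 µg/mL. Plates were incubated at 35°C and read at 72 h; MIC was the lowest concentration with no visible growth. Run in triplicate on three days, geometric means.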

Candida albicans [2] = assay: Synergistic antifungal activity against Candida albicans ATCC 90028 at 80 ug/ml after 48 hrs in presence of fluconazol by checkerboard assay; assay type: functional
Candida albicans [3] = assay: Antifungal activity against Candida albicans ATCC 90028 infected in Galleria mellonella larvae assessed as survival at 16 ug/ml treated for 30 to 60 mins post infection and measured after 48 hrs; assay type: functional, organism-based
Summary of the method: (§1)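 G. mellonella larvae (195±17 mg, ethanol-disinfected) were given 10 µL C. albicans suspension into the last right proleg. A single 10 µL dose at 16 µg/mL in RPMI (diluted from 1600 µg/mL stock) went into the last left proleg, either 30 min or 1 h after infection or 1 h or 30 min before it. Survival was checked every 24 h for 2 days. Untreated infected larvae and PBS-injected larvae served as controls; ≥3 independent experiments, mean±SEM.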

Candida albicans [4] = assay: Antifungal activity against Candida albicans ATCC 90028 assessed as reduction in cell adherence to human Caco2 cells at 0.0313 ug/ml preincubated for 2 hrs followed by compound washout and resuspended in RPMI medium measured after 18 hrs by colony counting assay relative to control; assay type: functional; set-up: scale not given: the % may be the effect or the level left
Summary of the method: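 Yeasts grown 18 h in YEPD at 30°C, then exposed at 10^4/mL to compound in RPMI for 2 h at 35°C with shaking. Washed twice in PBS, resuspended in RPMI and added to Caco-2 monolayers (18 h culture in EMEM/10% FCS) for 2 h at 37°C, 5% CO2. Non-adherent cells rinsed off, Caco-2 lysed with water, and adherent yeasts counted as colonies on Sabouraud agar after 18 h at 30°C. Expressed as % of cells added versus untreated; three experiments.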

Candida albicans [5] = assay: Antifungal activity against Candida albicans ATCC 90028 infected in Galleria mellonella larvae assessed as increase in larvae health score at 16 ug/ml preincubated for 30 mins followed by fungal infection and measured after 18 to 48 hrs; assay type: functional, organism-based
Summary of the method: (§2)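 Larvae (195±17 mg, ethanol-disinfected) were injected with 10 µL C. albicans into the last right proleg. Compound at 16 µg/mL in RPMI (10 µL) went into the last left proleg 30 min or 1 h after infection, or 1 h or 30 min before it. A health index was scored from mobility, cocoon formation, melanization and survival, with monitoring every 24 h for 2 days. Controls were infected and PBS-injected larvae.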

Candida albicans [6] = assay: Antifungal activity against Candida albicans ATCC 90028 infected in Galleria mellonella larvae assessed as increase in health score at 16 ug/ml treated for 60 mins post infection measured after 18 hrs; assay type: functional, organism-based
Candida albicans [7] = assay: Induction of apoptosis in Candida albicans ATCC 90028 biofilms assessed as detection of DNA ladder at 256 ug/ml after 10 mins by […]; assay type: functional, organism-based
Candida albicans [8] = assay: Antifungal activity against Candida albicans ATCC 90028 infected in Galleria mellonella larvae assessed as increase in health score at 16 ug/ml treated for 60 mins post infection measured after 48 hrs; assay type: functional, organism-based; summary of the method: as §2
Candida albicans [9] = assay: Antifungal activity against Candida albicans ATCC 90028 infected in Galleria mellonella larvae assessed as increase in larvae health score at 16 ug/ml treated for 30 mins post infection and measured after 18 to 48 hrs; assay type: functional, organism-based; summary of the method: as §2
Candida albicans [10] = assay: Induction of early apoptosis in Candida albicans ATCC 90028 biofilms assessed as chromatin condensation at 0.03 ug/ml after 18 hrs by propidium iodide/acridine orange staining based confocal laser scanning microscopic analysis; assay type: functional, organism-based
Summary of the method: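 Caco-2-free model: the TR146 epithelial layer, 21 days post-seeding on filter inserts, was inoculated with 1.0–1.2×10^5/mL log-phase ATCC 90028 yeast. Biofilms were treated at 256, 16 or 0.0313 µg/mL for 18–48 h at 37°C in 5% CO2 and washed with PBS. Unfixed cells were stained with propidium iodide (5 µg/mL) and acridine orange, then imaged by confocal laser scanning microscopy.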

Candida albicans [11] = assay: Antifungal activity against Candida albicans ATCC 90028 infected in Galleria mellonella larvae assessed as survival at 16 ug/ml treated for 30 to 60 mins post infection; assay type: functional
Summary of the method: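 Larvae (195±17 mg, ethanol-disinfected) injected with 10 µL C. albicans suspension into last right proleg; single 10 µL dose (16 µg/mL in RPMI, diluted from 1600 µg/mL stock) into last left proleg 30 min or 1 h later. Controls: infected untreated and PBS-injected. Survival monitored every 24 h for 2 days; health index scored. At least three independent experiments.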

Candida albicans [12] = assay: Antifungal activity against Candida albicans ATCC 90028 infected in Galleria mellonella larvae assessed as increase in larvae survival at 16 ug/ml preincubated for 30 to 60 mins followed by fungal infection and measured every 24 hrs for 2 days; assay type: functional, organism-based; summary of the method: as §1

SMILES: ClCCCn1nnnc1-c1ccccc1Cl
- Ratio (Candida albicans [1]): 2

SMILES: Cc1ccc(-c2nnn(CCCN3CCOCC3)n2)cc1
- fractional inhibitory concentration index (FICI) (Candida albicans [2]): >1

SMILES: CCOC(=O)CCn1nnc(-c2ccccc2)n1
- Activity (Candida albicans [3]): inactive
- Activity (Candida albicans [4]): 63.41%
- Activity (Candida albicans [5]): Active
- Activity (Candida albicans [6]): Active
- Activity (Candida albicans [7]): inactive
- Activity (Candida albicans [8]): inactive
- Activity (Candida albicans [9]): Active
- Activity (Candida albicans [10]): Active
- Survival (Candida albicans [11]): <=18 hr
- Activity (Candida albicans [12]): Active
